# Like-named read-outs stand apart in the source and are kept apart here.
# Key:
# P. aeruginosa PheRS = P. aeruginosa PheRS (Pseudomonas aeruginosa, UniProt Q9I0A3); assay: tRNA aminoacylation assay in SPA format, P. aeruginosa PheRS; format: biochemical
# S. pneumoniae PheRS = S. pneumoniae PheRS (Streptococcus pneumoniae serotype 2, UniProt Q04LU1); assay: tRNA aminoacylation assay in SPA format, S. pneumoniae PheRS; format: biochemical
# [1] = system: cytoplasmic protein synthesis in wheat germ extracts; assay: Wheat germ extract poly-Phe cytoplasmic protein synthesis assay; format: biochemical; settings: poly-U mRNA, compound to 132 μM
# Summary of the method: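 Cytoplasmic poly-Phe synthesis in wheat germ extract programmed with poly-U mRNA, yeast tRNAPhe and [3H]phenylalanine. Levels of mRNA, tRNA, label and Mg++ were optimized for poly-Phe synthesis. Cycloheximide served as reference protein-synthesis inhibitor.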
# [2] = molecular target: T1, human mitochondrial PheRS (hmPheRS) (Homo sapiens, UniProt O95363); assay: Human mitochondrial PheRS aminoacylation assay; format: biochemical; settings: 132 μM compound; 0.2 μM hmPheRS; average of three assays
# T1 sequence (O95363 1-451): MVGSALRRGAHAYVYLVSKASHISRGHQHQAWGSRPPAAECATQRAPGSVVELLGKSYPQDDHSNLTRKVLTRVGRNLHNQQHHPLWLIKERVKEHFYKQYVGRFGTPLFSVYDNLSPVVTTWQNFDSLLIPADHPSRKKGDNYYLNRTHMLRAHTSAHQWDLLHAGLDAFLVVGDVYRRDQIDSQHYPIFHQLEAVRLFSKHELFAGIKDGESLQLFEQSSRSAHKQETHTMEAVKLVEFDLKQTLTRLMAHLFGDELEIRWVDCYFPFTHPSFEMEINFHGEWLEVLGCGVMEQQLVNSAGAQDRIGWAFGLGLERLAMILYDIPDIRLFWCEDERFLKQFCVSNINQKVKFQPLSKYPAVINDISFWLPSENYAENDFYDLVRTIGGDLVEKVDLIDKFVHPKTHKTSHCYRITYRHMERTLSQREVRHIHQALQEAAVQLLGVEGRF
# E. coli (ATCC 25922) = assay: Broth microdilution MIC; format: cell-based; settings: Escherichia coli, ATCC25922
# E. coli tolC = assay: Broth microdilution MIC; format: cell-based; settings: Escherichia coli
# E. faecalis (ATCC 29212) = assay: Broth microdilution MIC; format: cell-based; settings: Enterococcus faecalis, ATCC29212
# [3] = system: H. influenzae (ATCC 49766); assay: Broth microdilution MIC; format: cell-based; settings: Haemophilus influenzae, ATCC49766
# [4] = system: M. catarrhalis (ATCC 25238); assay: Broth microdilution MIC; format: cell-based; settings: Moraxella catarrhalis, ATCC25238
# [5] = system: P. aeruginosa (ATCC 47085); assay: Broth microdilution MIC; format: cell-based; settings: Pseudomonas aeruginosa, ATCC47085
# [6] = system: P. aeruginosa PAO200 (efflux mutant); assay: Broth microdilution MIC; format: cell-based; settings: Pseudomonas aeruginosa
# [7] = system: P. aeruginosa (hypersensitive); assay: Broth microdilution MIC; format: cell-based; settings: Pseudomonas aeruginosa, ATCC35151
# S. aureus (ATCC 29213) = assay: Broth microdilution MIC; format: cell-based; settings: Staphylococcus aureus, ATCC29213
# [8] = system: S. pneumoniae (ATCC 49619); assay: Broth microdilution MIC; format: cell-based; settings: Streptococcus pneumoniae, ATCC49619
# [9] = system: cytoplasmic protein synthesis in wheat germ extracts; settings: wheat germ extract; at 30 μM; cited from earlier work
# [10] = IC50s at five Phe concentrations 25 to 300 μM, ATP fixed at 2.5 mM
# [11] = IC50s at six ATP concentrations 25 to 1000 μM, Phe fixed at 100 μM
# P. aeruginosa PheRS, sequence (Q9I0A4 whole entry): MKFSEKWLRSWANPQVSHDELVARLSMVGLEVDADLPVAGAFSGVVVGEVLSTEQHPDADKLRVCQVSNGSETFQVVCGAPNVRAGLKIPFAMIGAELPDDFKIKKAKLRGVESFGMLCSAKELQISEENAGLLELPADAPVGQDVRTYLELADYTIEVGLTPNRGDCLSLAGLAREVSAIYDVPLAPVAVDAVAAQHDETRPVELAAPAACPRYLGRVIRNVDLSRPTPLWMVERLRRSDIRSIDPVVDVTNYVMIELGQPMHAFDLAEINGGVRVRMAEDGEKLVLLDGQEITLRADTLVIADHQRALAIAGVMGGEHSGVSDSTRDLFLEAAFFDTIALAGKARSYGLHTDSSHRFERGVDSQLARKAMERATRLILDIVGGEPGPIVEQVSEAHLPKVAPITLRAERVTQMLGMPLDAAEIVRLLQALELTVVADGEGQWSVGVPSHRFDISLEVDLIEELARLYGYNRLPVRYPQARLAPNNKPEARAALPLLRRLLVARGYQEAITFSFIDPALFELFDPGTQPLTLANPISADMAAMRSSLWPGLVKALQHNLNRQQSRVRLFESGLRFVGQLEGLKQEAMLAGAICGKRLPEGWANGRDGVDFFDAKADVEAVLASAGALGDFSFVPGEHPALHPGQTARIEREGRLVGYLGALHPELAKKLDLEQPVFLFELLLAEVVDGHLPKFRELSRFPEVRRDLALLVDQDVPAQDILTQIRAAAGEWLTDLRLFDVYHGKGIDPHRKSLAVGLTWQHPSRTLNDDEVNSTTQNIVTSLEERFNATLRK
# P. aeruginosa PheRS, sequence (Q9I0A3 whole entry): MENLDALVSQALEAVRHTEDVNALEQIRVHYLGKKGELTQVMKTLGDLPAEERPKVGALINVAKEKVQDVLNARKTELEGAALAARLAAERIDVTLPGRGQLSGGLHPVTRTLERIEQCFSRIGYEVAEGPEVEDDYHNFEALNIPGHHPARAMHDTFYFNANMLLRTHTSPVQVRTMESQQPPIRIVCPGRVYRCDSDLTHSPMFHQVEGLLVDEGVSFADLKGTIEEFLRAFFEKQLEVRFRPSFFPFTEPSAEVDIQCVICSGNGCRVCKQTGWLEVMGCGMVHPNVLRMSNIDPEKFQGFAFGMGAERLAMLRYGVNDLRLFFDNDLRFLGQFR
# S. pneumoniae PheRS, sequence (Q04LU1 whole entry): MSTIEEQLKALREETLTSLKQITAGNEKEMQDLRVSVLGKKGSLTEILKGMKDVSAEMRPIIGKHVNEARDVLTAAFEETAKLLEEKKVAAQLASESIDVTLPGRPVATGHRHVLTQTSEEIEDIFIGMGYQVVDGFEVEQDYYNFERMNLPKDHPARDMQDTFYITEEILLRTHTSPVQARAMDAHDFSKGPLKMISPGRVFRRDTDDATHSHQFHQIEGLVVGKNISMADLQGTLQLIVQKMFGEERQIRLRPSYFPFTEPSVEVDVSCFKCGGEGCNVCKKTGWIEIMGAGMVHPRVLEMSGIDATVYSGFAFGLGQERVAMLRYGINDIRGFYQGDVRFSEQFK
structure (smiles),measurement,setting,value
"Cc1cc2c(C(C)C)c(O)c(O)c(C=O)c2c(O)c1-c1c(C)cc2c(C(C)C)c(O)c(O)c(C=O)c2c1O [BPP_03B04, gossypol]",IC50,P. aeruginosa PheRS,2300 nM
same,Ki,P. aeruginosa PheRS,830 nM
same,mode of action relative to Phe,P. aeruginosa PheRS; [10],competitive
same,mode of action relative to ATP,P. aeruginosa PheRS; [11],uncompetitive
same,IC50,S. pneumoniae PheRS,4900 nM
same,Ki,S. pneumoniae PheRS,980 nM
same,mode of action relative to Phe,S. pneumoniae PheRS; [10],competitive
same,mode of action relative to ATP,S. pneumoniae PheRS; [11],uncompetitive
same,inhibition of protein synthesis,[1],no inhibition
same,decrease of hmPheRS activity,[2],approximately 80%
same,MIC,E. coli (ATCC 25922),128 µg/mL
same,MIC,E. coli tolC,128 µg/mL
same,MIC,E. faecalis (ATCC 29212),32 µg/mL
same,MIC,[3],16 µg/mL
same,MIC,[4],32 µg/mL
same,MIC,[5],16 µg/mL
same,MIC,[6],16 µg/mL
same,MIC,[7],16 µg/mL
same,MIC,S. aureus (ATCC 29213),16 µg/mL
same,MIC,[8],32 µg/mL
C[C@@H]1C[C@@H]([C@H](O)CC2CC(=O)NC(=O)C2)C(=O)[C@@H](C)C1 [cycloheximide],inhibition of protein synthesis,[9],inhibited
